From ChEMBL document CHEMBL1131227, “Hydroxyphthalocyanines as potential photodynamic agents for cancer therapy” (1998) come the findings set out here.

The test system of experiment [1] is EMT6. In words: Drug dose required to kill 90% of cells(EMT-6 mammary tumor cell line) after 24 hr incubation with a fixed fluence of 2.4 J cm-2. The class given is functional. An outline of the steps: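 EMT-6 mouse mammary tumour cells were grown in Waymouth's medium with 15% FBS. They were seeded at 15 × 10³ per well overnight, then given dye (Cremophor emulsion diluted in Waymouth 1% FBS) for 1 or 24 h at 37 °C. Cells were rinsed and refed, then exposed to red light (λ > 590 nm, 10 mW cm⁻²) to 2.4 J cm⁻². MTT was read at 595 nm the next day. Dye-free cells set 100% survival.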

For experiment [2], the system named is EMT6. In words: Light dose required to kill 90% of cells(EMT-6 mammary tumor cell line) after 1 hr incubation with 1 uM concentration. The class given is functional. An outline of the steps: (§1)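 EMT-6 cells were seeded at 15 × 10³ per well and incubated 1 or 24 h at 37 °C with 1 μM dye from Cremophor emulsion in Waymouth 1% FBS. They were rinsed, refed with 15% FBS, and given red light (10 mW cm⁻²) over 0.1–20 J cm⁻². After overnight incubation, viability was read by MTT (595 nm). LD₉₀ was extrapolated from survival curves, with eightfold replicates per light dose and at least three experiments.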

Experiment [3] deals with EMT6. In words: Light dose required to kill 90% of cells(EMT-6 mammary tumor cell line) after 24 hr incubation with 1 uM concentration. Type of experiment: functional. An outline of the steps:
as §1

The test system of experiment [4] is Mus musculus. In words: % EMT-6 tumor edema response induced in BALB/c mice after ZnPc and Photofrin-mediated photodynamic therapy (PDT) at a concentration of 10 uM/kg. Type of experiment: functional, organism-based. The conditions noted are these: tested as the Zn salt or complex.
For experiment [5], the system named is Mus musculus. In words: % EMT-6 tumor necrosis response induced in BALB/c mice after ZnPc and Photofrin-mediated photodynamic therapy (PDT) at a concentration of 10 uM/kg. Conditions: tested as the Zn salt or complex. The class given is functional, organism-based.
Experiment [6] deals with Mus musculus. In words: % EMT-6 tumor regression response induced in BALB/c mice after ZnPc and Photofrin-mediated photodynamic therapy (PDT) at a concentration of 10 uM/kg. The class given is functional.
Experiment [7] concerns V-79 (Cricetulus griseus). The experiment in a line: Drug dose required to kill 90% of cells after 1 hr incubation with a fixed fluence of 2.4 J cm-2. (assay with Chinese hamster V-79 fibroblasts).
The test system of experiment [8] is Mus musculus. The experiment in a line: % EMT-6 tumor edema response induced in BALB/c mice after ZnPc and Photofrin-mediated photodynamic therapy (PDT) at a concentration of 1 umol/kg; Extensive. The class given is functional, organism-based. The conditions noted are these: tested as the Zn salt or complex. The method in brief:
(§2)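 Male BALB/c mice (18–22 g), shaved and depilated, bore EMT-6 tumors from intradermal injection of 2 × 10⁵ cells into each hind thigh. At 6–8 days (tumors 3–5-mm diameter, 2–3-mm thick), dye was given i.v. as a Cremophor emulsion (0.2 mL/20 g) at 1 or 2 μmol kg⁻¹. Red light followed 24 h later. Edema was scored 24 h after PDT as light (+), medium (++), important (+++) or extensive (++++).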

In experiment [9] the test system is Mus musculus. The experiment in a line: % EMT-6 tumor edema response induced in BALB/c mice after ZnPc and Photofrin-mediated photodynamic therapy (PDT) at a concentration of 2 umol/kg; Extensive. Type of experiment: functional, organism-based. The conditions noted are these: tested as the Zn salt or complex. The method in brief:
as §2

For experiment [10], the system named is Mus musculus. The experiment in a line: % EMT-6 tumor necrosis response induced in BALB/c mice after ZnPc and Photofrin-mediated photodynamic therapy (PDT) at a concentration of 1 uM/kg. The class given is functional.
Experiment [11] relates to Mus musculus. The experiment in a line: % EMT-6 tumor regression response induced in BALB/c mice after ZnPc and Photofrin-mediated photodynamic therapy (PDT) at a concentration of 1 uM/kg. The class given is functional. An outline of the steps: (§3)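 In male BALB/c mice (18–22 g), intradermal EMT-6 tumors on each hind thigh were grown 6–8 days to 3–5-mm diameter. Mice then received 1 or 2 μmol kg⁻¹ dye i.v. in Cremophor emulsion, with red-light exposure 24 h later. Scored as percent of animals showing complete tumor regression 3 weeks after PDT.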

The subject of experiment [12] is Mus musculus. In words: % EMT-6 tumor regression response induced in BALB/c mice after ZnPc and Photofrin-mediated photodynamic therapy (PDT) at a concentration of 2 umol/kg. The class given is functional. An outline of the steps:
as §3

For experiment [13], the system named is Mus musculus. In words: % EMT-6 tumor edema response induced in BALB/c mice after ZnPc and Photofrin-mediated photodynamic therapy (PDT) at a concentration of 1 umol/kg; Light. The class given is functional, organism-based. Conditions: tested as the Zn salt or complex. The method in brief:
as §2

The test system of experiment [14] is EMT6. The conditions noted are these: Mus musculus.
The species entered for experiment [15] is Mus musculus. The conditions noted are these: BALB/c, 2 umol/kg.
In experiment [16] the test system is Mus musculus. The experiment in a line: % EMT-6 tumor edema response induced in BALB/c mice after ZnPc and Photofrin-mediated photodynamic therapy (PDT) at a concentration of 1 umol/kg; Important. The class given is functional, organism-based. The conditions noted are these: tested as the Zn salt or complex. The method in brief:
as §2

Experiment [17] relates to Mus musculus. The experiment in a line: % EMT-6 tumor edema response induced in BALB/c mice after ZnPc and Photofrin-mediated photodynamic therapy (PDT) at a concentration of 2 umol/kg; Important. The conditions noted are these: tested as the Zn salt or complex. The class given is functional, organism-based. The method in brief: as §2
The mark [18] stands for this setting: Mus musculus, tested as the Zn salt or complex.

Calls of active or inactive are those of the source. No cut-off for these calls is given here. Where only a bound is given, the exact number is not on record here.

With `Oc1ccc2c(c1)-c1nc-2nc2[n-]c(nc3nc(nc4[n-]c(n1)c1ccc(O)cc41)-c1ccc(O)cc1-3)c1ccc(O)cc21.[Zn+2]`, the LC90 entry with EMT6 [1] (setting [18]) was “inactive”. Also, the LD90 result with EMT6 [2] (setting [18]) and with EMT6 [3] (setting [18]) was “inactive” each time. In addition, the result in the experiment on Mus musculus [4] was inactive. The Tumor response result in the experiment on Mus musculus [5] is “inactive”. Also, in the experiment on Mus musculus [6], the Tumor response is on record as 0%. Besides, the LC90 in experiment [7] was >100000 nM.
In the case of `Oc1ccc2c(c1)-c1nc-2nc2[n-]c(nc3nc(nc4[n-]c(n1)c1ccccc41)-c1ccc(O)cc1-3)c1ccc(O)cc21.[Zn+2]`, the LC90 in the experiment with EMT6 [1] was determined as 800 nM. Besides, the LD90 in the experiment with EMT6 [2] came to 19 J cm**-2; in the experiment on EMT6 [3] it was 0.48 J cm**-2.
`Oc1ccc2c(c1)-c1nc-2nc2[n-]c(nc3nc(nc4[n-]c(n1)c1ccccc41)-c1ccccc1-3)c1ccccc21.[Zn+2]` had an LC90 in the experiment with EMT6 [1] of 120 nM. For the same compound, the LD90 with EMT6 [2] stood at 0.4 J cm**-2; in the experiment with EMT6 [3] it was 0.15 J cm**-2. For the same compound, the Tumor response entry in the experiment on Mus musculus [8] is listed as “Extensive”; in the experiment on Mus musculus [9], “Extensive”; with Mus musculus [10], 100%; in the experiment on Mus musculus [11], 12%; with Mus musculus [12], 25%.
For `Oc1ccc2c(c1)-c1nc-2nc2[n-]c(nc3nc(nc4[n-]c(n1)c1ccccc41)-c1ccccc1-3)c1ccc(O)cc21.[Zn+2]`, in the experiment on EMT6 [1], the LC90 was 580 nM. The LD90 was 7.5 J cm**-2 with EMT6 [2] and 0.4 J cm**-2 in the experiment on EMT6 [3]. Also, the Tumor response result in the experiment with Mus musculus [13] was “Light”; with Mus musculus [10] it was 0%; in the experiment on Mus musculus [11], 0%; in the experiment with Mus musculus [12], 75%.
In the case of `[Zn+2].c1ccc2c(c1)-c1nc-2nc2[n-]c(nc3nc(nc4[n-]c(n1)c1ccccc41)-c1ccccc1-3)c1ccccc21` [(PHTHALOCYANINATO)ZINC(II)], the LC90 result in the experiment on EMT6 [1] (setting [18]) and in the experiment on EMT6 [14] was “inactive” in each case. The LD90 in the experiment on EMT6 [2] is 0.14 J cm**-2. In the experiment on EMT6 [3] (setting [18]), the LD90 result was “inactive”. Also, the Tumor response with Mus musculus [12] was 100%. Further, the Tumor response result in the experiment listed under Mus musculus [15] is “inactive”.
In the experiment on EMT6 [1], `Oc1cc2c(cc1O)-c1nc-2nc2[n-]c(nc3nc(nc4[n-]c(n1)c1ccccc41)-c1ccccc1-3)c1ccccc21.[Zn+2]` showed an LC90 of 300 nM. Also, the LD90 is on record as 2.4 J cm**-2 in the experiment with EMT6 [2] and 0.25 J cm**-2 in the experiment on EMT6 [3]. The Tumor response entry in the experiment on Mus musculus [16] is on record as “Important”; with Mus musculus [10] it was 62%; in the experiment on Mus musculus [11] it was 25%; with Mus musculus [12], 0%; in the experiment with Mus musculus [17], “Important”.
